Key:
[1] = test system: Human immunodeficiency virus 1; experiment: Antiviral activity against HIV-1 harboring L100I mutant infected in human MT4 cells […]; type: functional, organism-based; details: Human immunodeficiency virus 1, MT4
[2] = test system: Human immunodeficiency virus 1; experiment: Antiviral activity against HIV-1 harboring K103N mutant infected in human MT4 cells […]; type: functional, organism-based; details: Human immunodeficiency virus 1, MT4
[3] = test system: Human immunodeficiency virus 1; experiment: Antiviral activity against HIV-1 harboring E138K mutant infected in human MT4 cells […]; type: functional, organism-based; details: Human immunodeficiency virus 1, MT4
[4] = Selectivity index, ratio of CC50 for cytotoxicity against human MT4 cells to EC50 for antiviral activity against wild type HIV-1 IIIB infected in human MT4 cells; type: toxicity, cell-based; details: read-out: Ratio CC50/EC50
Summary of the method: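 Selectivity index calculated as CC50/EC50 ratio, both values from MTT viability readout in MT-4 cells, antiviral arm using wild-type HIV-1 IIIB.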

[5] = biological target: Human immunodeficiency virus type 1 reverse transcriptase (Human immunodeficiency virus 1, UniProt Q72547); experiment: Inhibition of wild type HIV-1 Reverse transcriptase
[6] = test system: Human immunodeficiency virus 1; experiment: Antiviral activity against wild type HIV-1 IIIB infected in human MT4 cells […]; type: functional, organism-based; details: Human immunodeficiency virus 1, IIIB
[7] = test system: Human immunodeficiency virus 1; experiment: Antiviral activity against HIV-1 harboring Y181C mutant infected in human MT4 cells […]; type: functional, organism-based; details: Human immunodeficiency virus 1, MT4
[8] = test system: Human immunodeficiency virus 1; experiment: Antiviral activity against HIV-1 harboring Y188L mutant infected in human MT4 cells assessed as inhibition of virus-induced cytopathic effect by MTT assay; details: Human immunodeficiency virus 1, MT4
[9] = Cytotoxicity against human MT4 cells by MTT assay; type: toxicity, cell-based

| SMILES | EC50 [1] [nM] | EC50 [2] [nM] | EC50 [3] [nM] | selectivity ratio [4] | IC50 [5] [nM] | EC50 [6] [nM] | EC50 [7] [nM] | EC50 [8] [nM] | CC50 [9] [nM] |
| --- | --- | --- | --- | --- | --- | --- | --- | --- | --- |
| N#Cc1ccc(Nc2nccc(/C(=N/N)c3ccc(-c4ccc(C#N)cc4)cc3C(F)(F)F)n2)cc1 | 58 | 106 | 68 | 2170 | 58 | 31 | 134 | 1140 | 68000 |
| Cc1cc(-c2ccc(C#N)cc2)ccc1C(NC1CC1)c1ccnc(Nc2ccc(C#N)cc2)n1 (stereo not drawn) | – | – | – | > 1760 | – | 156 | – | – | > 274000 |
| N#Cc1ccc(Nc2nccc(C(NCCCl)c3ccc(-c4ccc(C#N)cc4)cc3Cl)n2)cc1 (stereo not drawn) | – | – | – | 5890 | – | 42 | – | – | 243000 |
| CCCNC(c1ccnc(Nc2ccc(C#N)cc2)n1)c1ccc(-c2ccc(C#N)cc2)cc1C(F)(F)F (stereo not drawn) | – | – | – | 87 | – | 1010 | – | – | 90000 |
| COc1cc(-c2ccc(C#N)cc2)ccc1C(NC(C)C)c1ccnc(Nc2ccc(C#N)cc2)n1 (stereo not drawn) | – | – | – | 94 | – | 211 | – | – | 20000 |
| CCCNC(c1ccnc(Nc2ccc(C#N)cc2)n1)c1ccc(-c2ccc(C#N)cc2)cc1OC (stereo not drawn) | – | – | – | 110 | – | 131 | – | – | 14000 |
| N#Cc1ccc(Nc2nccc(C(C#N)c3ccc(-c4ccc(C#N)cc4)cc3F)n2)cc1 (stereo not drawn) | 1210 | 900 | 170 | 1360 | – | – | 870 | 9810 | 36000 |
| CCNC(c1ccnc(Nc2ccc(C#N)cc2)n1)c1ccc(-c2ccc(C#N)cc2)cc1OC (stereo not drawn) | – | – | – | 60 | – | 326 | – | – | 20000 |
| N#Cc1ccc(Nc2nccc(C(NCCCCl)c3ccc(-c4ccc(C#N)cc4)cc3Cl)n2)cc1 (stereo not drawn) | – | – | – | > 1260 | – | 195 | – | – | > 244000 |
| C/N=C(/c1ccnc(Nc2ccc(C#N)cc2)n1)c1ccc(-c2ccc(C#N)cc2)cc1OC | 293 | 169 | 83 | 1960 | 61 | 8 | 293 | 4460 | 16000 |
| N#Cc1ccc(Nc2nccc(C(NCCO)c3ccc(-c4ccc(C#N)cc4)cc3Cl)n2)cc1 (stereo not drawn) | – | – | – | 238 | – | 92 | – | – | 22000 |
| CCCNC(c1ccnc(Nc2ccc(C#N)cc2)n1)c1ccc(-c2ccc(C#N)cc2)cc1C (stereo not drawn) | – | – | – | > 1870 | – | 146 | – | – | > 273000 |
| CCCNC(c1ccnc(Nc2ccc(C#N)cc2)n1)c1ccc(-c2ccc(C#N)cc2)cc1OC(F)(F)F (stereo not drawn) | – | – | – | 40 | – | 662 | – | – | 27000 |
| Cc1ccnc2c1NC(=O)c1cccnc1N2C1CC1 [NEVIRAPINE] | 2060 | – | – | – | – | – | – | > 15000 | – |
| CCCNC(c1ccnc(Nc2ccc(C#N)cc2)n1)c1ccc(-c2ccc(C#N)cc2)cc1Cl (stereo not drawn) | – | – | – | > 1420 | – | 184 | – | – | > 261000 |
| N#Cc1ccc(Nc2nccc(C(NCCF)c3ccc(-c4ccc(C#N)cc4)cc3Cl)n2)cc1 (stereo not drawn) | – | – | – | > 3370 | – | 77 | – | – | > 259000 |
| Cc1cc(-c2ccc(C#N)cc2)ccc1/C(=N\N)c1ccnc(Nc2ccc(C#N)cc2)n1 | 16 | 17 | 13 | > 45000 | 23 | 7 | 47 | 442 | > 291000 |
| N#Cc1ccc(Nc2nccc(/C(=N/N)c3ccc(-c4ccc(C#N)cc4)cc3Cl)n2)cc1 | 22 | 49 | 76 | 33300 | 36 | 6 | 67 | 778 | 212000 |
| N#Cc1ccc(Nc2nccc(/C(=N/N)c3c(F)cc(-c4ccc(C#N)cc4)cc3F)n2)cc1 | 16 | 44 | 38 | 2480 | 31 | 9 | 64 | > 23100 | 23000 |
| N#Cc1ccc(Nc2nccc(C(NC3CC3)c3ccc(-c4ccc(C#N)cc4)cc3OC(F)(F)F)n2)cc1 (stereo not drawn) | – | – | – | 125 | – | 589 | – | – | 73000 |
| N#Cc1ccc(Nc2nccc(/C(=N/N)c3ccc(-c4ccc(C#N)cc4)cc3OC(F)(F)F)n2)cc1 | 180 | 182 | 340 | 4310 | 72 | 40 | 260 | 1480 | 171000 |
| COc1cc(-c2ccc(C#N)cc2)ccc1C(NC1CC1)c1ccnc(Nc2ccc(C#N)cc2)n1 (stereo not drawn) | – | – | – | 1680 | – | 72 | – | – | 123000 |
| N#Cc1ccc(Nc2nccc(C(NC3CC3)c3ccc(-c4ccc(C#N)cc4)cc3F)n2)cc1 (stereo not drawn) | – | – | – | > 431 | – | 630 | – | – | > 271000 |
